Assay results reported in ChEMBL document CHEMBL4342497, “Design, Synthesis, and Conformation-Activity Study of Unnatural Bridged Bicyclic Depsipeptides as Highly Potent Hypoxia Inducible Factor-1 Inhibitors and Antitumor Agents” (J Med Chem, 2020).
Calls of active or inactive are those of the source. The rule behind the calls is not given here.

Columns and labels:
[1] = test system: MCF7; test: Cytotoxicity against human MCF7 cells assessed as reduction in cell viability; type: functional, cell-based
How it was run: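 MTT viability assay. For the 72 h format, cells were plated overnight at 4.0×10^3 cells/well and then exposed to compounds for 72 h. For the 24 h screening format, cells were plated at 8.0×10^3 cells/well and exposed for 24 h. Medium was then refreshed, MTT was added at 0.5 mg/mL for 4 h at 37 °C, and cells were lysed in DMSO. Absorbance was read at 570 nm. IC50 reported as mean ± SD, n = 3.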

[2] = Inhibition of HIF1 (unknown origin) expressed in HEK293 cells assessed as reduction in hypoxia-induced HIF1 activation by luciferase reporter gene assay; type: cell-based; conditions: Homo sapiens
How it was run: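 HEK293 clone stably carrying the p2.1 HRE-luciferase reporter, seeded at 8.0×10^4 cells/well and grown 24 h under normoxia. Cells were given fresh medium containing 0.25% DMSO and a range of compound concentrations for 1 h, then held under hypoxia (1% O2) or normoxia for 24 h. Luciferase activity was measured with a kit and normalised to protein content. IC50 reported as mean ± SD, n = 3.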

[3] = Inhibition of HIF1 (unknown origin) expressed in HEK293 cells assessed as reduction in hypoxia-induced HIF1 activation pre-incubated for 1 hrs before hypoxia exposure for 24 hrs by luciferase reporter gene assay; type: cell-based; conditions: Homo sapiens
How it was run: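 HEK293 cells stably carrying HRE reporter plasmid p2.1, seeded at 8.0×10^4 per well and grown 24 h in normoxia. Medium changed to fresh medium with 0.25% DMSO and a range of compound concentrations for 1 h, then 24 h at 1% O2 or normoxia. Luciferase activity normalised to protein content. IC50 as mean ± SD, n = 3.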

[4] = test system: MCF7; test: Inhibition of hypoxia-induced HIF1 mRNA expression in human MCF7 cells incubated for 16 hrs by RT-PCR analysis; type: functional, cell-based
[5] = test system: MCF7; test: Cytotoxicity against human MCF7 cells assessed as reduction in cell viability incubated for 24 hrs by MTT assay; type: functional, cell-based; conditions: MCF7, 24 h
How it was run: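 MCF-7 cells seeded at 8.0×10^3 per well and treated with compound for 24 h. MTT 0.5 mg/mL added for 4 h at 37 °C after medium exchange, then DMSO lysis and absorbance at 570 nm. IC50 as mean ± SD, n = 3.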

[6] = test system: MCF7; test: Cytotoxicity against human MCF7 cells assessed as reduction in cell viability incubated for 72 hrs by MTT assay; type: functional, cell-based; conditions: MCF7, 72 h
How it was run: (§1)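 Cells seeded overnight at 3.0×10^3 (A549), 5.0×10^3 (HT29) or 4.0×10^3 (MCF-7, MDA-MB-231) per well, then exposed to compound for 72 h. Medium replaced, MTT 0.5 mg/mL added for 4 h at 37 °C, cells lysed in DMSO, absorbance read at 570 nm. IC50 as mean ± SD, n = 3. Final DMSO below 1.0%.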

[7] = test system: MDA-MB-231; test: Cytotoxicity against human MDA-MB-231 cells assessed as reduction in cell viability incubated for 72 hrs by MTT assay; type: functional, cell-based; conditions: MDA-MB-231, 72 h; how it was run: as §1
[8] = test system: A549; test: Cytotoxicity against human A549 cells assessed as reduction in cell viability incubated for 72 hrs by MTT assay; type: functional, cell-based; conditions: A549, 72 h; how it was run: as §1
[9] = Retardation factor of the compound
[10] = test system: HT-29; test: Cytotoxicity against human HT-29 cells assessed as reduction in cell viability incubated for 72 hrs by MTT assay; type: functional, cell-based; conditions: HT-29, 72 h; how it was run: as §1
[11] = Binding affinity to synthetic d(ACGTAGAACGT) dsDNA assessed as melting temperature at 2.5 uM by SYBR green I dye dependent differential scanning fluorimetry based thermal denaturation method (reference value: 44.2 +/- 1.0 degC)
[12] = Binding affinity to synthetic 5'-FAM-CCCTACGTATATGAAAATATACGTAGGG-BHQ1-3' dsDNA assessed as melting temperature at 2.5 uM by SYBR green I dye dependent differential scanning fluorimetry based thermal denaturation method (reference value: 70.7 +/- 0.0 degC)
[13] = test system: MCF7; test: Inhibition of hypoxia-induced HIF1 protein expression in human MCF7 cells incubated for 16 hrs by Western blot analysis; type: functional, cell-based
How it was run: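 MCF-7 cells (2.5×10^6 per 100 mm dish) exposed to several compound concentrations for 16 h under 20% or 1% O2. Lysates run on 8% SDS-PAGE and blotted to nitrocellulose. Blocked in 5% milk, probed with anti-HIF-1α (1:1000) and β-actin (1:3000), then HRP secondary. Detected by chemiluminescence.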

| SMILES | IC50 [3] | Tm [11] | Tm [12] | IC50 [1] | IC50 [2] | inhibition [4] | IC50 [5] | IC50 [6] | IC50 [7] | IC50 [8] | Rm [9] | IC50 [10] | inhibition [13] |
| --- | --- | --- | --- | --- | --- | --- | --- | --- | --- | --- | --- | --- | --- |
| CC(C)[C@H]1C(=O)OC[C@@H](NC(=O)c2cnc3ccccc3n2)C(=O)N[C@@H](C)C(=O)N(C)[C@H]2CSSC[C@@H](C(=O)N1C)N(C)C(=O)[C@H](C)NC(=O)[C@H](NC(=O)c1cnc3ccccc3n1)COC(=O)[C@H](C(C)C)N(C)C2=O [TRIOSTIN] | 26.9 nM | 47.2 °C | 78 °C | 4100 nM | 26.9 nM |  | 2000 nM | 212 nM | 178 nM | 322 nM | 0.15 | 340 nM |  |
| CC(C)[C@@H]1C(=O)OC[C@H](NC(=O)c2cnc3ccccc3n2)C(=O)N[C@H](C)C(=O)N(C)[C@@H]2CSSC[C@H](C(=O)N1C)N(C)C(=O)[C@@H](C)NC(=O)[C@@H](NC(=O)c1cnc3ccccc3n1)COC(=O)[C@@H](C(C)C)N(C)C2=O | > 100000 nM |  |  |  |  | inactive | > 100000 nM |  |  |  | 0.15 |  | inactive |
| CC(C)[C@H]1C(=O)OC[C@@H](NC(=O)c2cnc3ccccc3n2)C(=O)N[C@@H](C)C(=O)N(C)[C@H]2CSSC[C@@H](C(=O)N1C)N(C)C(=O)[C@H](C)NC(=O)[C@H](NC(=O)c1cnc3ccccc3n1)COC(=O)[C@@H](C(C)C)N(C)C2=O | 2000 nM |  |  |  |  |  | 24300 nM |  |  |  | 0.24 |  |  |
| CC(=O)N[C@@H]1COC(=O)[C@H](C(C)C)N(C)C(=O)[C@@H]2CSSC[C@@H](C(=O)N(C)[C@@H](C(C)C)C(=O)OC[C@@H](NC(C)=O)C(=O)N[C@@H](C)C(=O)N2C)N(C)C(=O)[C@H](C)NC1=O | > 100000 nM |  |  |  |  |  | 15500 nM |  |  |  | -0.3 |  |  |
| CC(C)[C@H]1C(=O)OC[C@@H](NC(=O)c2nc3ccccc3cc2O)C(=O)N[C@@H](C)C(=O)N(C)[C@H]2C/C=C\C[C@@H](C(=O)N1C)N(C)C(=O)[C@H](C)NC(=O)[C@H](NC(=O)c1nc3ccccc3cc1O)COC(=O)[C@H](C(C)C)N(C)C2=O | 0.09 nM | 54.3 °C |  |  |  |  |  | 0.22 nM |  |  | 0.52 |  | Dose-dependent effect |
| CC[C@H](C)[C@H]1C(=O)OC[C@@H](NC(=O)c2cnc3ccccc3n2)C(=O)N[C@@H](C)C(=O)N(C)[C@H]2CSSC[C@@H](C(=O)N1C)N(C)C(=O)[C@H](C)NC(=O)[C@H](NC(=O)c1cnc3ccccc3n1)COC(=O)[C@H]([C@@H](C)CC)N(C)C2=O | 60 nM |  |  |  |  |  | 4000 nM |  |  |  | 0.45 |  |  |
| CC(C)[C@H]1C(=O)OC[C@@H](NC(=O)c2cnc3ccccc3n2)C(=O)N[C@@H](C)C(=O)N(C)[C@H]2CSC[C@@H](C(=O)N1C)N(C)C(=O)[C@H](C)NC(=O)[C@H](NC(=O)c1cnc3ccccc3n1)COC(=O)[C@H](C(C)C)N(C)C2=O | 2.4 nM |  |  |  |  |  |  | 9.7 nM | 8 nM | 16.2 nM | 0.2 | 16.2 nM | Dose-dependent effect |
| CC(C)[C@H]1C(=O)OC[C@@H](NC(=O)CNC(=O)c2cnc3ccccc3n2)C(=O)N[C@@H](C)C(=O)N(C)[C@H]2CSSC[C@@H](C(=O)N1C)N(C)C(=O)[C@H](C)NC(=O)[C@H](NC(=O)CNC(=O)c1cnc3ccccc3n1)COC(=O)[C@H](C(C)C)N(C)C2=O | > 100000 nM |  |  |  |  |  | 13600 nM |  |  |  | -0.05 |  |  |
| CC(C)[C@@H]1C(=O)OC[C@@H](NC(=O)c2cnc3ccccc3n2)C(=O)N[C@@H](C)C(=O)N(C)[C@H]2CSSC[C@@H](C(=O)N1C)N(C)C(=O)[C@H](C)NC(=O)[C@H](NC(=O)c1cnc3ccccc3n1)COC(=O)[C@@H](C(C)C)N(C)C2=O | 590 nM |  |  |  |  |  | 6100 nM |  |  |  | 0.25 |  |  |

Further lines, with some results ahead:

| IC50 [3] | Tm [11] | Tm [12] | SMILES | IC50 [1] | IC50 [2] | inhibition [4] | IC50 [5] | IC50 [6] | IC50 [7] | IC50 [8] | Rm [9] | IC50 [10] | inhibition [13] |
| --- | --- | --- | --- | --- | --- | --- | --- | --- | --- | --- | --- | --- | --- |
| 0.35 nM | 55.8 °C | 81.6 °C | CSC1SC[C@H]2C(=O)N(C)[C@@H](C(C)C)C(=O)OC[C@@H](NC(=O)c3cnc4ccccc4n3)C(=O)N[C@@H](C)C(=O)N(C)[C@@H]1C(=O)N(C)[C@@H](C(C)C)C(=O)OC[C@@H](NC(=O)c1cnc3ccccc3n1)C(=O)N[C@@H](C)C(=O)N2C (some centres undefined) | 5.5 nM | 0.35 nM | inactive | 5.5 nM | 2 nM | 2.3 nM | 4.7 nM | 0.28 | 3.5 nM |  |
| 235 nM |  |  | CC(=O)SC[C@H]1C(=O)N(C)[C@@H](C(C)C)C(=O)OC[C@@H](NC(=O)c2cnc3ccccc3n2)C(=O)N[C@@H](C)C(=O)N(C)[C@@H](CSC(C)=O)C(=O)N(C)[C@@H](C(C)C)C(=O)OC[C@@H](NC(=O)c2cnc3ccccc3n2)C(=O)N[C@@H](C)C(=O)N1C |  |  |  | 8700 nM |  |  |  | 0.23 |  |  |
| 6.3 nM |  |  | CC(C)[C@H]1C(=O)OC[C@@H](NC(=O)c2cnc3ccccc3n2)C(=O)N[C@@H](C)C(=O)N(C)[C@H]2CCCC[C@@H](C(=O)N1C)N(C)C(=O)[C@H](C)NC(=O)[C@H](NC(=O)c1cnc3ccccc3n1)COC(=O)[C@H](C(C)C)N(C)C2=O |  |  |  | 123 nM | 23.5 nM | 25.3 nM | 71.9 nM | 0.32 | 57.4 nM |  |
| 1 nM | 52.5 °C | 81.3 °C | CC(C)[C@H]1C(=O)OC[C@@H](NC(=O)c2cnc3ccccc3n2)C(=O)N[C@@H](C)C(=O)N(C)[C@H]2C/C=C\C[C@@H](C(=O)N1C)N(C)C(=O)[C@H](C)NC(=O)[C@H](NC(=O)c1cnc3ccccc3n1)COC(=O)[C@H](C(C)C)N(C)C2=O |  |  |  | 13.4 nM | 2.9 nM | 3.2 nM | 5.3 nM | 0.25 | 6.2 nM | Dose-dependent effect |
| 2 nM |  |  | CC(C)[C@H]1C(=O)OC[C@@H](NC(=O)c2cnc3ccccc3n2)C(=O)N[C@@H](C)C(=O)N(C)[C@H]2C[Se]C[C@@H](C(=O)N1C)N(C)C(=O)[C@H](C)NC(=O)[C@H](NC(=O)c1cnc3ccccc3n1)COC(=O)[C@H](C(C)C)N(C)C2=O |  |  |  |  | 7.1 nM | 6.8 nM | 14.5 nM | 0.2 | 11.7 nM | Dose-dependent effect |
| 25.2 nM |  |  | CC(C)[C@H]1C(=O)OC[C@@H](NC(=O)c2cnc3ccccc3n2)C(=O)N[C@@H](C)C(=O)N(C)[C@H]2CSC(C)(C)SC[C@@H](C(=O)N1C)N(C)C(=O)[C@H](C)NC(=O)[C@H](NC(=O)c1cnc3ccccc3n1)COC(=O)[C@H](C(C)C)N(C)C2=O |  |  |  | 5900 nM |  |  |  | 0.31 |  |  |
| 32.3 nM |  |  | CC(C)[C@H]1C(=O)OC[C@@H](NC(=O)c2cnc3ccccc3n2)C(=O)N[C@@H](C)C(=O)N(C)[C@@H](CS)C(=O)N(C)[C@@H](C(C)C)C(=O)OC[C@@H](NC(=O)c2cnc3ccccc3n2)C(=O)N[C@@H](C)C(=O)N(C)[C@@H](CS)C(=O)N1C |  |  |  | 2700 nM |  |  |  | 0.28 |  |  |
| 55.5 nM |  |  | CC[C@H](C)[C@H]1C(=O)OC[C@@H](NC(=O)c2cnc3ccccc3n2)C(=O)N[C@@H](C)C(=O)N(C)[C@H]2CSSC[C@@H](C(=O)N1C)N(C)C(=O)[C@H](C)NC(=O)[C@H](NC(=O)c1cnc3ccccc3n1)COC(=O)[C@H](C(C)C)N(C)C2=O |  |  |  | 4100 nM |  |  |  | 0.39 |  |  |
| 222 nM |  |  | CSC[C@H]1C(=O)N(C)[C@@H](C(C)C)C(=O)OC[C@@H](NC(=O)c2cnc3ccccc3n2)C(=O)N[C@@H](C)C(=O)N(C)[C@@H](CSC)C(=O)N(C)[C@@H](C(C)C)C(=O)OC[C@@H](NC(=O)c2cnc3ccccc3n2)C(=O)N[C@@H](C)C(=O)N1C |  |  |  | 4300 nM |  |  |  | 0.34 |  |  |
